Legend:
[1] = molecular target: T1, Serine/threonine-protein kinase D1 (Homo sapiens, UniProt Q15139); assay: Inhibition of PKD1 by TR-FRET assay
T1 sequence (Q15139 whole entry): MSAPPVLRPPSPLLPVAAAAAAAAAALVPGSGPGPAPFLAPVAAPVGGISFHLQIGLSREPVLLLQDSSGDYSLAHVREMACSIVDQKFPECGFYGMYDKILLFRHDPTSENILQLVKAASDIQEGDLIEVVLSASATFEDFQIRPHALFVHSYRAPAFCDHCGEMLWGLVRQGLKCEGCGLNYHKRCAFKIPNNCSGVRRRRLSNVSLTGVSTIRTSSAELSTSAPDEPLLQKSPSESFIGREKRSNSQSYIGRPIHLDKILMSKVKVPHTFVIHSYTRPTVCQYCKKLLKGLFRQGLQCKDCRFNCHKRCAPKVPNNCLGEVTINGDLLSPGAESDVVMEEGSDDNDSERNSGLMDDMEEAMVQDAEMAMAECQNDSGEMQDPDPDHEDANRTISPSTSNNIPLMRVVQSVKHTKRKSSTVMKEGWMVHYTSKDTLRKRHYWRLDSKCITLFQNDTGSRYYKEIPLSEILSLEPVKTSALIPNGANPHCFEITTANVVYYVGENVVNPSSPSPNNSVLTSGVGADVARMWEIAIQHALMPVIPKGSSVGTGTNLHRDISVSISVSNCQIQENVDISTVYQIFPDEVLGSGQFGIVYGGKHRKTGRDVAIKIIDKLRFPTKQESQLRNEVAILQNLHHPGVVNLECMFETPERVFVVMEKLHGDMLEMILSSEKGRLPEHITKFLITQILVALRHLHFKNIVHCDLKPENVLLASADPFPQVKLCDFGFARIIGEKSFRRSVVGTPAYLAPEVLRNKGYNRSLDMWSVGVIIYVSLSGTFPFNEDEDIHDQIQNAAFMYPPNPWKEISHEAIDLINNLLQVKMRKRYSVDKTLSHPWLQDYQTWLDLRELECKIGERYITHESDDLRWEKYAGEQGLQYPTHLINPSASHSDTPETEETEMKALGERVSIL
Outline: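 Full-length wild-type PKD1 expressed and purified from Sf9 cells, 0.2 μg/mL, in 35 mM Tris-HCl pH 7.5, 5 mM MgCl2, 0.02% Tween-20, 20 μM ATP, 1 mM DTT. Reaction started with 2 μM biotinylated syntide-2 and run 50 min at room temperature. Stopped with EDTA plus europium anti-rabbit IgG, anti-phospho-syntide-2 antibody and streptavidin-APC. LANCE TR-FRET 665/615 ratio read after 1 h. 11-point curves in triplicate gave IC50.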

[2] = molecular target: T1, Serine/threonine-protein kinase D1; assay: Inhibition of PKD1 assessed as inhibition of HDAC5 neuclear export
Outline: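 Neonatal rat ventricular myocytes infected with adenovirus encoding GFP-HDAC5 and plated on gelatin-coated wells. Cells exposed to compound and stimulated with PGF2α for 2 h, then fixed. Cytoplasmic versus nuclear GFP intensity quantified by high-content imaging.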

[3] = molecular target: T2, Serine/threonine-protein kinase D2 (Homo sapiens, UniProt Q9BZL6); assay: Inhibition of PKD2 by TR-FRET assay
T2 sequence (Q9BZL6 whole entry): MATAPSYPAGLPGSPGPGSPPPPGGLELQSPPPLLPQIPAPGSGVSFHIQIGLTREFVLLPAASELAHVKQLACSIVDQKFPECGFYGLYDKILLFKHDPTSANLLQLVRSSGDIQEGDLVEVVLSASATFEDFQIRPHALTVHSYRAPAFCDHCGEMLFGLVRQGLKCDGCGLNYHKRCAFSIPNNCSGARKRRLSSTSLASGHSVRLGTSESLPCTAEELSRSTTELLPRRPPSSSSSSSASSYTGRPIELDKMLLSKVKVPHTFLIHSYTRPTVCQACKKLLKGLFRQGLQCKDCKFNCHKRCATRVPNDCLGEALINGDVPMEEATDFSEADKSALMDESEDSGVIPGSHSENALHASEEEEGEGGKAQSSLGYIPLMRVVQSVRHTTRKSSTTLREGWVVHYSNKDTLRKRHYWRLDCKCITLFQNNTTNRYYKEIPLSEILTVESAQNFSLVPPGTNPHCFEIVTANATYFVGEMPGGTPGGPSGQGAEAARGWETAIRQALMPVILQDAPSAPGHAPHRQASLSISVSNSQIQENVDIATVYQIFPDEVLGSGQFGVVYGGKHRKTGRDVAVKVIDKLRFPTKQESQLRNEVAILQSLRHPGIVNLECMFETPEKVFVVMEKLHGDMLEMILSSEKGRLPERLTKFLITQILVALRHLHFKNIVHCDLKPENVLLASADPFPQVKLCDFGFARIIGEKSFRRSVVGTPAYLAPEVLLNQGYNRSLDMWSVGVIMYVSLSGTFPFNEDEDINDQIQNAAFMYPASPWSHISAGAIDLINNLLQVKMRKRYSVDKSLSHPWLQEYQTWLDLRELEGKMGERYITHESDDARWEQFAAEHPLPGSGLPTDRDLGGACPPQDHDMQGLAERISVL

[4] = Oral bioavailability in Sprague-Dawley rat at 5 mg/kg; assay type: ADME, organism-based; conditions: in vivo
Outline: (§1)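 Rats dosed iv 2 mg/kg (n = 2) or po 5 mg/kg (n = 3) in 10% NMP, 10% Cremophor, 80% pH 4.63 buffer. PK parameters derived from iv dosing, reported as mean ± SD.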

[5] = Volume of distribution at steady state in Sprague-Dawley rat at 2 mg/kg, iv and 5 mg/kg, po; assay type: ADME, organism-based; conditions: in vivo, read-out: Vdss; outline: as §1
[6] = Cmax in rats after 5 mg/kg oral dose; assay type: ADME, organism-based; set-up: dose 5 mg/kg, route oral; conditions: Sprague-Dawley, rat, in vivo
[7] = AUC (0 to 8 hrs) in Sprague-Dawley rat at 5 mg/kg, po; assay type: ADME, organism-based; set-up: time < 8 hr, dose 5 mg/kg, route oral; conditions: plasma
[8] = Clearance in Sprague-Dawley rat at 2 mg/kg, iv and 5 mg/kg, po; assay type: ADME, organism-based; conditions: in vivo; outline: as §1
[9] = Half life in rats after 2 mg/kg intravenous dose; assay type: ADME, organism-based; set-up: dose 2 mg/kg, route intravenous; conditions: Sprague-Dawley, rat, in vivo; outline: as §1

Row | SMILES | IC50 [1] [nM] | EC50 [2] [nM] | IC50 [3] [nM] | bioavailability [4] [%] | Vd [5] [L/kg] | Cmax [6] [nM] | AUC(0-t) at 8 h [7] [µM·h] | clearance [8] [mL/min/kg] | half-life [9] [h]
1 | CCNc1cc(-c2cc(C(N)=O)cc(N3CCNCC3)n2)ccn1 | 4 | > 1000 | 31 | – | – | – | – | – | –
2 | NC(=O)c1cc(-c2ccnc(NC3CCCCC3)c2)nc(N2CCOCC2)c1 | > 1000 | – | – | – | – | – | – | – | –
3 | c1cc(-c2cc(-c3cn[nH]c3)cc(N3CCNCC3)n2)cc(NC2CCOCC2)n1 | < 1 | 234 | 2 | – | – | – | – | – | –
4 | NC(=O)c1cc(-c2ccnc(NC3CCCC3)c2)nc(N2CCNCC2)c1 | 6 | 202 | 59 | – | – | – | – | – | –
5 | NCC1CCN(c2cc(C(N)=O)cc(-c3ccnc(NC4CCCCC4)c3)n2)CC1 | 46 | > 1000 | 212 | – | – | – | – | – | –
6 | O=C1NCc2c1cc(-c1ccnc(NC3CCCCC3)c1)nc2N1CCNCC1 | 35 | > 1000 | – | 5 | 35 | 31 | 0.1 | 86 | 6.2
7 | FC(F)c1cc(-c2ccnc(NC3CCCCC3)c2)nc(N2CCNCC2)c1 | 17 | 568 | 76 | – | – | – | – | – | –
8 | NC(=O)c1cc(N[C@H]2CCNC2)nc(-c2ccnc(NC3CCCCC3)c2)c1 | 68 | > 1000 | 540 | – | – | – | – | – | –
9 | c1cc(-c2cc(-c3cc[nH]n3)cc(N3CCNCC3)n2)cc(NC2CCCCC2)n1 | 4 | 704 | 62 | – | – | – | – | – | –
10 | N#Cc1cc(-c2ccnc(Nc3ccccc3)c2)nc(N2CCNCC2)c1 | 5 | 378 | 35 | 18 | 7.8 | 231 | 1.1 | 31 | 3.1
11 | CC(C)Nc1cc(-c2cc(C(N)=O)cc(N3CCNCC3)n2)ccn1 | 1 | 438 | 8 | – | – | – | – | – | –
12 | CC1(C)CN(c2cc(C(N)=O)cc(-c3ccnc(NC4CCCCC4)c3)n2)CCN1 | 55 | > 1000 | 427 | – | – | – | – | – | –
13 | CN1CCN(c2cc(C(N)=O)cc(-c3ccnc(NC4CCCCC4)c3)n2)CC1 | 25 | 752 | 238 | – | – | – | – | – | –
14 | O=C1NCc2c1cc(N1CCNCC1)nc2-c1ccnc(NC2CCCCC2)c1 | 1 | 115 | – | – | – | – | – | – | –
15 | NC(=O)c1cc(N[C@@H]2CCNC2)nc(-c2ccnc(NC3CCCCC3)c2)c1 | 2 | > 1000 | 18 | – | – | – | – | – | –
16 | CC(C)Nc1cc(-c2cc(-c3cn[nH]c3)cc(N3CCNCC3)n2)ccn1 | < 1 | 92 | 2 | – | – | – | – | – | –
17 | NC(=O)c1cc(-c2ccnc(Nc3ccccc3Cl)c2)nc(N2CCNCC2)c1 | 1 | 478 | 8 | – | – | – | – | – | –
18 | NC(=O)c1cc(-c2ccnc(NC3CCOCC3)c2)nc(N2CCNCC2)c1 | 1 | > 1000 | 9 | – | – | – | – | – | –
19 | C[C@H]1CN(c2cc(C(N)=O)cc(-c3ccnc(NC4CCCCC4)c3)n2)CCN1 | 8 | 831 | 86 | – | – | – | – | – | –
20 | NC(=O)c1cc(-c2ccnc(Nc3ccccc3)c2)nc(N2CCNCC2)c1 | 1 | 24 | 1 | – | – | – | – | – | –
21 | NC(=O)c1cc(-c2ccnc(NC3CCCCC3)c2)nc(N2CCCC(N)C2)c1 (centres undefined) | 14 | > 1000 | 168 | – | – | – | – | – | –
22 | C[C@@H]1CN(c2cc(C(N)=O)cc(-c3ccnc(NC4CCCCC4)c3)n2)CCN1 | – | 679 | – | – | – | – | – | – | –
23 | FC(F)(F)c1cc(-c2ccnc(NC3CCCCC3)c2)nc(N2CCNCC2)c1 | – | 342 | – | 31 | – | 251 | 0.73 | – | –
24 | Cn1ccc(Nc2cc(-c3cc(C(N)=O)cc(N4CCNCC4)n3)ccn2)n1 | 1 | 674 | 7 | – | – | – | – | – | –
25 | c1cc(-c2cc(-c3cn[nH]c3)cc(N3CCNCC3)n2)cc(NC2CCCCC2)n1 | < 1 | 17 | 1 | – | – | – | – | – | –
26 | Cn1ccc(Nc2cc(-c3cc(C#N)cc(N4CCNCC4)n3)ccn2)n1 | – | 428 | 68 | – | – | – | – | – | –
